# Compound activity (PubChem BioAssay)
# This excerpt belongs to a sample that is enriched for hits.
# RORa inhibitor = inhibitors of orphan receptor RORA, primary screen, cell-based, luminescence; Nuclear receptor ROR-alpha (Homo sapiens), P35398; CHO-K1 Gal4-RORA LBD luciferase reporter; inhibition, % at 10 µM; actives 0.43% (n = 65,000); AID 561, 2006;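 active = inhibition above the mean of all tested compounds plus 3 SD, cut at about 52% in these data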;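 also: 0% = RORA-transfected cells with DMSO and 100% = mock-transfected cells lacking RORA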
#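 Material: transiently transfected CHO-K1 cells, Gal4-DBD/human RORA-LBD fusion plus 5xGal4-luciferase reporter; doses: single concentration per compound, 10 µM final; incubation: 20 h at 37 °C; detection: luminescence from basal luciferase reporter expression; read-out: % inhibition of basal luciferase versus +RORA/-RORA DMSO controls; replication: tested once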
# The depositor's hits bear a star.
SMILES,RORa inhibitor
Cn1c2ccccc2c2c(C(=O)N3CCC4(CC3)OCCO4)cn(C3CCCCC3)c(=O)c21,0
COc1cc2nc(CN3CC=C(c4ccccc4)CC3)[nH]c(=O)c2cc1OC,80*
Nc1ccc(S(=O)(=O)N2CC3CC(C2)c2cccc(=O)n2C3)cc1 (stereo not given),-10
CC1(C)CN=C(Nc2nc3ccccc3s2)S1,-54
COc1cccc(OC)c1C1=NCC(=O)Nc2c1oc1ccc(Br)cc21,62*
CCCNC(=O)N1C2CCC1CC(O)(c1cccnc1)C2 (stereo not given),-13
Cc1cccc(NC2=NCCCS2)c1C,19
CC(C)C(=O)N1CCN(CCN=Cc2c(O)n(C)c(=O)n(C)c2=O)CC1,5
O=C(c1cc2c(s1)-c1ccccc1OC2)N1CCC2(CC1)OCCO2,-54
O=C1CN=C(c2ccccc2)c2oc3ccc(Br)cc3c2N1,10
CCn1nc(-c2cccs2)nc2c(=O)n(C)c(=O)nc1-2,91*
COc1ccc2c(c1)c(C(=O)CN1CCN(C)CC1)c(C)n2Cc1ccccc1,-29
CN(C(=O)c1ccco1)C1(c2ccccc2Cl)CCCCC1=O (stereo not given),7
CCC(=NC1CC1)c1c(O)n(-c2ccc(OC)cc2)c(=O)[nH]c1=O,3
O=c1[nH]c2ccccc2n1CCCN1CCC(n2c(=O)[nH]c3cc(Cl)ccc32)CC1,14
